High-throughput results as filed in PubChem BioAssay.
An excerpt weighted towards active compounds, which were near 4% of everything screened.
DAGLB inhibitor: blocks human DAGLB lipase activity | HEK293T DAGLB membrane lysate, EnzChek fluorogenic substrate | inhibition, % at 5.17 µM | hit rate 0.059% among 340,000; in the data active means inhibition above about 34%;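 further: 0% = enzyme with vehicle and 100% = wells lacking enzyme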
TAAR1 antagonist: antagonists of human TAAR1; Q96RJ0; CHO RD-HGA16 TAAR1, Fluo-8 calcium fluorescence, antagonist; inhibition, % at 3 µM; hit rate 1.5% among 360,000; AID 624466;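 active means inhibition above a per-plate cutoff, the mean inhibition of test compounds on that plate plus 3 SD, cut at about 49% in these data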;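 further: 0% = DMSO plus EC80 beta-PEA response and 100% = DMSO alone without agonist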
Target sequence (Q96RJ0 whole entry, looked up): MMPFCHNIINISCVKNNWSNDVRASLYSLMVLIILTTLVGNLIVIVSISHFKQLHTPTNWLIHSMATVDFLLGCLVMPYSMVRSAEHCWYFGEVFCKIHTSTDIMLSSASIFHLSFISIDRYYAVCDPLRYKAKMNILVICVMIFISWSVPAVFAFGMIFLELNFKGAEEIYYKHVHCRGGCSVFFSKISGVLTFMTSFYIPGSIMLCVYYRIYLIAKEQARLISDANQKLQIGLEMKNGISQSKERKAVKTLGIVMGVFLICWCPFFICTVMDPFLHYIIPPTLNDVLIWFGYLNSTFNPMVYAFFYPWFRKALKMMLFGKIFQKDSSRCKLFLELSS
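Material: CHO RD-HGA16 cells bearing hTAAR1; compound dosing: one-point dosing, 3 µM nominal final; schedule: dye loading 75 min at 37 °C, then 30 min room temperature; measured by: calcium fluorescence with Fluo-8; control set: vehicle and agonist controls; replication: n of 1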
GPR7 antag: human neuropeptides B/W receptor 1 antagonism; AID 1861; inhibition, % at 4.4 µM; hit rate 1.1% among 290,000; GPR7-expressing cells, fluorescence antagonist assay; in the data active means inhibition above about 16%, passing the limit was not always enough;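 further: cells stimulated with the agonist NPW; 0% = agonist with vehicle and 100% = vehicle without agonist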
Target sequence (P48145 whole entry, looked up): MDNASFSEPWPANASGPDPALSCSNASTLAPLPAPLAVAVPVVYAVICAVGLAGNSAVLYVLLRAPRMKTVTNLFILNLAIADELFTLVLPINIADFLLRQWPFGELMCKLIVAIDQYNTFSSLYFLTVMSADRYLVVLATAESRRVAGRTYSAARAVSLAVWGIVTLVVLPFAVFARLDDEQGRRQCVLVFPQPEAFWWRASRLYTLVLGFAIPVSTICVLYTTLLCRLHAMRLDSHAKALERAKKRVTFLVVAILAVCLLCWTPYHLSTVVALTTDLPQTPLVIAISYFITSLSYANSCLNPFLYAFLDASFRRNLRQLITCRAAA
TAAR1 ag: human TAAR1 agonism. Q96RJ0. CHO RD-HGA16 TAAR1, Fluo-8 calcium fluorescence; vehicle wells 0%, saturating PEA agonist 100%. activation, % at 3 µM. hit rate 0.99% among 360,000. AID 624467;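 active means activation above the mean activation of all test compounds in the run plus 3 SD, cut at about 38% in these data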
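test system = CHO RD-HGA16 cells carrying human TAAR1 plus Gα16 | schedule = 17-24 h seeding, 75 min 37 °C dye, 30 min RT | compound dosing = 3 µM single concentration | control set = DMSO and PEA EC100 | replicates = n 1 | signal = Fluo-8 fluorescence, 5 s baseline then 140 s kinetic read | measure = percent activation vs PEA EC100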
MPTP inh: inhibitors of mitochondrial permeability transition pore; inhibition, % at 10 µM; isolated mouse mitochondria, Ca2+ swelling absorbance, 30 min; hit rate 1.4% among 360,000;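 active means inhibition of 50% or more, scaled per plate between neutral and stimulator controls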;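 further: 0% = DMSO wells given calcium and 100% = 1 mM EGTA wells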
TAAR1 ag conf: human TAAR1 agonism, confirmed; shares compounds with TAAR1 ag; AID 651783; activation, % at 3 µM; hit rate 82% among 2,400; CHO RD-HGA16 TAAR1, Fluo-8 calcium fluorescence; scaled: DMSO 0%, maximal phenethylamine 100%;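 active means activation above a cutoff set at the run's mean compound activation plus 3 SD, cut at about 39% in these data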
Ga16 ag counter: counter-screen for TAAR1 agonists: nonselective agonists in parental cells; shares compounds with TAAR1 ag; AID 651787; activation, % at 3 µM; hit rate 50% among 2,400; CHO-Ga16 parental, Fluo-8 calcium fluorescence; normalized to maximal ATP response, DMSO zero;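 active means activation above the run cutoff, the mean activation over all tested wells plus 3 SD, cut at about 12% in these data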;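 further: 0% = DMSO wells and 100% = maximal ATP response on the peak over basal ratio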
TAAR1 desensitize: human TAAR1 agonist that also desensitizes the receptor; AID 651951; hit rate 46% among 2,400; shares compounds with TAAR1 ag; inhibition, % at 3 µM; CHO RD-HGA16 hTAAR1, Fluo-8 calcium, beta-PEA response inhibition;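 active means inhibition above the run cutoff, the mean inhibition of all test compounds plus 3 SD, cut at about 49% in these data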;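 further: beta-PEA stimulus applied at its EC80; loss of beta-PEA calcium signal after compound pretreatment read as receptor desensitization; 0% = DMSO with beta-PEA at EC80 and 100% = DMSO alone without agonist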
Ga16 nonsel ant: nonselective Ga16 antagonism, counter-screen. shares compounds with TAAR1 ag. CHO-Ga16 ATP-induced calcium, Fluo-8 fluorescence. AID 651952. inhibition, % at 3 µM. hit rate 39% among 2,400;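 active means inhibition above the plate's mean compound inhibition plus 3 SD, computed per plate, cut at about 22% in these data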;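 further: 0% = EC80 ATP with DMSO and 100% = DMSO wells without ATP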
An asterisk follows results filed as active; i = inactive; · = no result given; ! = not active in a repeat.

SMILES | DAGLB inhibitor | TAAR1 antagonist | GPR7 antag | TAAR1 ag | MPTP inh | TAAR1 ag conf | Ga16 ag counter | TAAR1 desensitize | Ga16 nonsel ant
O=C(N[C@@H](Cc1cccnc1)C(=O)N1CCC[C@H]1C(=O)NCCc1ccccc1Cl)C1CCCC1 | · | 73* | · | 80* | · | 80* | -1 | 86* | 2
O=C1c2cccc3c(N4CCCCC4)ccc(c23)C(=O)N1c1ccccc1O | -24 | 65* | -12 | 130* | 0 | 24 | 33* | 36 | 50*
O=C1C2C3CC4C5C3C1C5C1(SCCS1)C42 (centres undefined) | · | 1 | · | -1 | -2 | · | · | · | ·
Cc1ccc(OCC(=O)Nc2cc(S(=O)(=O)N3CCCCC3)ccc2N2CCN(C)CC2)c(C)c1 | -1 | -11 | · | 6 | 3 | · | · | · | ·
CCCCN1C(=O)C(CC(=O)NCCc2ccccn2)CC(C(=O)N(C)C)=C1C (centres undefined) | 0 | -15 | · | 22 | -1 | · | · | · | ·
O=C(CCCC(=O)NN=Cc1ccc(Cl)cc1Cl)NN=Cc1ccc(Cl)cc1Cl | -2 | -14 | · | 4 | 3 | · | · | · | ·
O=C(Nc1ccccc1)N1CCc2ccccc2C1 | 0 | 20 | -12 | 48* | 0 | 54* | 5 | 14 | 5
NC(=S)NNC(=O)C12CC3CC(CC(C3)C1)C2 | -2 | 80* | 10 | 140* | 10 | 136* | 108* | 102* | 94*
Cc1cc(Br)cn2c(Cc3cccc(Cl)c3)c(C3CCCCC3)nc12 | · | -11 | · | -1 | · | · | · | · | ·
CCN1CCN(c2ncnc3c2cnn3-c2ccc(C)cc2C)CC1 | 5 | -10 | · | 1 | -1 | · | · | · | ·
CC1=C(C)CC(C(=O)NCCc2ccc(F)cc2)C(C(=O)O)C1 (centres undefined) | -2 | 45 | -10 | 73* | -1 | 75* | 3 | 27 | -6
Nc1cnnc(N/N=C\c2ccccc2)c1Cl | 2 | -17 | · | 46* | 1 | 69* | 0 | 22 | 5
Cc1ccc(SC2=C(N(C)C)C(=O)c3ccccc3C2=O)cc1 | 10 | -26 | · | 1 | 2 | · | · | · | ·
O=c1[nH]ncc(N/N=C\c2cccs2)c1Cl | 2 | · | 10 | · | 0 | · | 3 | · | 7
COC(=O)C1=C(C)N(Cc2cccc(C(F)(F)F)c2)C(=NCC2CC2)NC1c1ccccc1 (centres undefined) | · | 97* | · | 121* | · | 115* | 79* | 100* | 74*
CC(C)c1ccc(N2C(=O)/C(=C/N(C)C)SC2=S)cc1 | 2 | 49* | -7 | 59* | 13 | 58* | 56* | 51* | 65*
CC1(C(=O)Nc2cnc3ccccc3c2)CCN1Cc1ccc(OC(F)(F)F)cc1 (centres undefined) | · | 1 | · | -1 | 7 | · | · | · | ·
CCOC(=O)C1CCCN(C(=S)Nc2ccc(C)cc2C)C1 (centres undefined) | 1 | 60* | -6 | 69* | -1 | 34 | -1 | 31 | 9
CC(C)c1onc(C(=O)NCCc2ccccc2)c1[N+](=O)[O-] | -2 | · | 2 | · | 1 | · | 1 | · | 6
CCCOc1ccc(OC(=O)c2ccc(Br)o2)cc1 | -12 | 102* | 2 | 137* | -1 | 115* | 95* | 85* | 79*
COCCN=C1N[C@@H](c2ccccc2)C(C(=O)OC)=C(C)N1Cc1ccccc1 | 1 | -8 | 5 | 7 | 0 | · | · | · | ·
CCOC(=O)c1oc2cc(O)c(CC)cc2c(=O)c1-c1cscn1 | 1 | 7 | -11 | 1 | -1 | · | · | · | ·
Cc1cc2nc(-c3ccc(F)cc3)c(CC3CCCCC3)n2c(C)c1Br | · | -5 | · | 1 | 0 | · | · | · | ·
COC(=O)C1=C(C)N(Cc2cccc(C(F)(F)F)c2)C(=NCc2cc(OC)c(OC)c(OC)c2)NC1c1ccc(F)cc1 (centres undefined) | · | 52* | · | 60* | · | 23 | 16* | 17 | 30*
c1ccc2c3c([nH]c2c1)CCNC3 | -1 | 81* | 8 | 82* | -1 | 103* | 0 | 93* | 2
SMILES | DAGLB inhibitor | TAAR1 antagonist | GPR7 antag | TAAR1 ag | MPTP inh | TAAR1 ag conf | Ga16 ag counter | TAAR1 desensitize | Ga16 nonsel ant
Cn1c(=O)c(NCCc2ccccc2)c2c3c(cccc31)C(=O)c1ccccc1-2 | i | 104* | 64* | 407* | 1 | 346* | 305* | 103* | 95*
CCCCOCC1CN(CCCC)S(=O)(=O)c2c(cccc2N2CCCC2)O1 (centres undefined) | · | -20 | · | 1 | · | · | · | · | ·
Oc1ccc(C2CNCCc3c2cc(O)c(O)c3Cl)cc1 (centres undefined) | 0 | 13 | · | 62*! | 1 | 81* | 0 | 76* | 10
Brc1ccc(CSc2ccc3nnc(-c4ccccn4)n3n2)cc1 | 1 | 39 | -16 | 5 | 1 | · | · | · | ·
COC(=O)C1=C(C)N(Cc2cccc(C(F)(F)F)c2)C(=NCc2ccc3c(c2)OCO3)NC1c1ccccc1 (centres undefined) | · | 48 | · | 43* | · | 47* | 14* | 31 | 27*
COC(=O)c1c(NC(=O)CSc2ncnc3ccccc23)sc(C)c1C | -14 | -35 | · | 2 | 8 | · | · | · | ·
COc1ccc(C(=O)NNC(=S)NC(=O)c2ccc(Br)o2)cc1OC | 2 | 11 | 3 | 50* | 0 | 21 | 13* | 12 | 9
Clc1nc(Nc2ccc(N3CCOCC3)cc2)c2ccccc2n1 | 1 | -8 | 4 | 2 | -2 | · | · | · | ·
CCOC(=O)c1cn(C2CC2)c2c(F)c(F)c(F)cc2c1=O | 1 | -20 | -13 | 49* | 1 | 0 | -1 | 3 | 2
CC(=O)c1ccc2c3c(cccc13)C(=O)N(CCc1ccccc1)C2=O | -7 | · | -7 | · | 0 | · | 2 | · | 9
c1ccc(C[C@H]2CN=C(Nc3ccccc3)N2CCCC2CCCCC2)cc1 | -4 | -2 | · | 47* | 4 | 20 | 3 | 13 | 13
CCOC(=O)[C@]12CCC=C1N(Cc1ccc(Cl)cc1Cl)C(=O)[C@H](CC(=O)NCCCN1CCCC1=O)C2 | · | -11 | · | -1 | 0 | · | · | · | ·
COc1cccc(C(=O)CC(=O)C(=O)Nc2cccc([N+](=O)[O-])c2C)c1 | 6 | 12 | -10 | 60* | -21 | 120* | 75* | 77* | 41*
CC(C)(C)c1ccc(C(=O)NNC(=S)NC(=O)c2cccnc2)cc1 | 2 | 35 | -10 | 86* | 3 | 49* | 47* | 38 | 28*
